Assay results reported in ChEMBL document CHEMBL1122009, “Activated N-nitrosocarbamates for regioselective synthesis of N-nitrosoureas” (J Med Chem, 1982).
Several values for one entry are separate records, joined by “and”; a condition that tells them apart may be missing. Identical values can stand only once. Activity calls are given as the source filed them.

Tests used:
Mus musculus [1] = assay: Compound was tested for its antitumor activity on L1210 leukemia in mice at the dose of 20 mg/kg (i.p.); Not significant; assay type: functional, organism-based; design: dose 20 mg/kg
Mus musculus [2] = assay: Compound was tested for its antitumor activity on L1210 leukemia in mice at the dose of 8 mg/kg (i.p.); Not significant; assay type: functional, organism-based; design: dose 8 mg/kg
Mus musculus [3] = assay: Compound was tested for its antitumor activity on L1210 leukemia in mice at the dose of 50 mg/kg (i.p.); Not significant; assay type: functional, organism-based; design: dose 50 mg/kg
[4] = Acute LD50 of compound was evaluated on L1210 leukemia in mice when administered intraperitoneally; assay type: ADME, organism-based; conditions: mouse, in vivo, ip
Procedure, shortened: (§1)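 Adult B6D2F1 mice were inoculated ip with 10^5 L1210 leukemia cells on day 0. Compound in olive oil (2-150 mg/kg, ip) was given on day 1 and repeated on days 5 and 9 only in mice without signs of toxicity. Mortality was monitored daily, with autopsy to separate leukemic from toxic deaths. Acute LD50 was determined graphically.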

Mus musculus [5] = assay: Compound was tested for its antitumor activity on L1210 leukemia in mice at the dose of 3.2 mg/kg (i.p.); Not significant; assay type: functional, organism-based; design: dose 3.2 mg/kg
Procedure, shortened: (§2)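 B6D2F1 adult mice inoculated ip with 10^5 L1210 cells on day 0. Drug given ip in olive oil on day 1, repeated days 5 and 9 only in mice without toxicity signs. Daily mortality monitoring with autopsy to assign leukemic vs toxic death. Index I = T/C × 100 from median survival; active if I > 125 and Wilcoxon W test significant; ∞ means >50% cured.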

Mus musculus [6] = assay: Compound was tested for its antitumor activity on L1210 leukemia in mice at the dose of 8 mg/kg (i.p.); assay type: functional; conditions: route intraperitoneal; procedure, shortened: as §2
Mus musculus [7] = assay: Compound was tested for its antitumor activity on L1210 leukemia in mice at the dose of 3.2 mg/kg (i.p.); assay type: functional; conditions: route intraperitoneal; procedure, shortened: as §2
Mus musculus [8] = assay: Compound was tested for its antitumor activity on L1210 leukemia in mice at the dose of 20 mg/kg (i.p.); Toxic; assay type: functional, organism-based; design: dose 20 mg/kg; procedure, shortened: as §2
Mus musculus [9] = assay: Compound was tested for its antitumor activity on L1210 leukemia in mice at the dose of 5 mg/kg (i.p.); assay type: functional; conditions: route intraperitoneal; procedure, shortened: as §2
Mus musculus [10] = assay: Compound was tested for its antitumor activity on L1210 leukemia in mice at the dose of 10 mg/kg (i.p.); High percent value; assay type: functional, organism-based; design: dose 10 mg/kg; procedure, shortened: as §2
Mus musculus [11] = assay: Compound was tested for its antitumor activity on L1210 leukemia in mice at the dose of 30 mg/kg (i.p.); High percent value; assay type: functional, organism-based; design: dose 30 mg/kg; procedure, shortened: as §2
Mus musculus [12] = assay: Compound was tested for its antitumor activity on L1210 leukemia in mice at the dose of 20 mg/kg (i.p.); High percent value; assay type: functional, organism-based; design: dose 20 mg/kg; procedure, shortened: as §2
Mus musculus [13] = assay: Compound was tested for its antitumor activity on L1210 leukemia in mice at the dose of 30 mg/kg (i.p.); Toxic; assay type: functional, organism-based; design: dose 30 mg/kg; procedure, shortened: as §2
Mus musculus [14] = assay: Compound was tested for its antitumor activity on L1210 leukemia in mice at the dose of 60 mg/kg (i.p.); High percent value; assay type: functional, organism-based; design: dose 60 mg/kg; procedure, shortened: as §2
Mus musculus [15] = assay: Compound was tested for its antitumor activity on L1210 leukemia in mice at the dose of 2 mg/kg (i.p.); Not significant; assay type: functional, organism-based; design: dose 2 mg/kg; procedure, shortened: as §2
Mus musculus [16] = assay: Compound was tested for its antitumor activity on L1210 leukemia in mice at the dose of 20 mg/kg (i.p.); assay type: functional; conditions: route intraperitoneal; procedure, shortened: as §2
Mus musculus [17] = assay: Compound was tested for its antitumor activity on L1210 leukemia in mice at the dose of 2 mg/kg (i.p.); assay type: functional; conditions: route intraperitoneal; procedure, shortened: as §2
Mus musculus [18] = assay: Compound was tested for its antitumor activity on L1210 leukemia in mice at the dose of 10 mg/kg (i.p.); assay type: functional; conditions: route intraperitoneal; procedure, shortened: as §2
Mus musculus [19] = assay: Compound was tested for its antitumor activity on L1210 leukemia in mice at the dose of 90 mg/kg (i.p.); Toxic; assay type: functional, organism-based; design: dose 90 mg/kg; procedure, shortened: as §2
[20] = Acute LD50 of compound was evaluated on L1210 leukemia in mice; assay type: ADME, organism-based; conditions: mouse, in vivo; procedure, shortened: as §1

## CN(N=O)C(=O)ON1C(=O)CCC1=O
Mus musculus [1]
  T/C: inactive
Mus musculus [2]
  T/C: inactive
Mus musculus [3]
  T/C: inactive
[4]
  LD50: 115 mg/kg

## O=NN(CCCl)C(=O)Oc1ccc([N+](=O)[O-])cc1
Mus musculus [5]
  T/C: inactive
Mus musculus [2]
  T/C: inactive
[4]
  LD50: 17 mg/kg

## O=NN(CCCl)C(=O)ON1C(=O)CCC1=O
Mus musculus [6]
  T/C: 137%
Mus musculus [7]
  T/C: 125%
Mus musculus [8]
  T/C: Toxic
[4]
  LD50: 36 mg/kg

## O=NN(CCCl)C(=O)NCCSSCCNC(=O)N(CCCl)N=O [DITIOMUSTINE]
Mus musculus [9]
  T/C: 212% and 133%
Mus musculus [10]
  T/C: High percent value
Mus musculus [11]
  T/C: High percent value
Mus musculus [12]
  T/C: High percent value
Mus musculus [13]
  T/C: Toxic
Mus musculus [14]
  T/C: High percent value
Mus musculus [15]
  T/C: inactive
Mus musculus [16]
  T/C: 228%
Mus musculus [17]
  T/C: 111%
Mus musculus [18]
  T/C: 151%
Mus musculus [19]
  T/C: Toxic
[20]
  LD50: 75 mg/kg
[4]
  LD50: 28 mg/kg
